Source: ChEMBL document CHEMBL4190216, “Asymmetric 1,5-diarylpenta-1,4-dien-3-ones: Antiproliferative activity in prostate epithelial cell models and pharmacokinetic studies” (Eur J Med Chem, 2017)

Legend:
PC-3 [1] = experiment: Antiproliferative activity against human PC3 cells assessed as decrease in cell viability after 3 days by WST assay; type: functional, cell-based; settings: PC-3, 72 h
Procedure, shortened: (§1)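 Cells were seeded at 3,200 per well. PC-3 and LNCaP were grown in RPMI-1640 and DU-145 in EMEM, each with 10% FBS and 1% penicillin/streptomycin, at 37 °C and 5% CO2. Cells were exposed for 3 days to at least five concentrations, with DMSO as vehicle control. WST-1 reagent was then added for 3 h at 37 °C and absorbance read at 430 nm. IC50 came from linear inhibition, averaged over triplicates.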

DU-145 [2] = experiment: Antiproliferative activity against human DU145 cells assessed as decrease in cell viability after 3 days by WST assay; type: functional, cell-based; settings: DU-145, 72 h; procedure, shortened: as §1
LNCaP [3] = experiment: Antiproliferative activity against human LNCAP cells assessed as decrease in cell viability after 3 days by WST assay; type: functional, cell-based; settings: 72 h; procedure, shortened: as §1
PC-3 [4] = experiment: Potency index, ratio of curcumin IC50 to test compound IC50 for human PC3 cells; type: functional
DU-145 [5] = experiment: Potency index, ratio of curcumin IC50 to test compound IC50 for human DU145 cells; type: functional
LNCaP [6] = experiment: Potency index, ratio of curcumin IC50 to test compound IC50 for human LNCAP cells; type: functional
PWR-1E [7] = experiment: Antiproliferative activity against human PWR-1E cells expressing androgen receptor and PSA assessed as decrease in cell viability after 3 days by WST assay; type: functional, cell-based; settings: 72 h
Procedure, shortened: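 Non-malignant prostate epithelial PWR-1E (adenovirus 12/SV40-immortalized) was seeded at 5,000 per well. Cells were exposed for 3 days at 37 °C in a CO2 incubator to at least five concentrations, with DMSO as vehicle control. WST-1 reagent was then added for 3 h at 37 °C and absorbance read at 430 nm. IC50 came from linear inhibition, as the mean of triplicate determinations.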

PWR-1E [8] = experiment: Potency index, ratio of curcumin IC50 to test compound IC50 for human PWR-1E cells expressing androgen receptor and PSA; type: functional
[9] = Drug level in human liver microsomes treated with (1E,4E)-1-(1-(sec-Butyl)1H-imidazol-2-yl)-5-(2-methyl-4-(trifluoromethyl)thiazol-5-yl)penta-1,4-dien-3-one at 10 mM after 60 mins by UHPLC analysis; type: ADME, microsome
Procedure, shortened: (§2)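 Pooled human liver microsomes in potassium phosphate buffer (pH 7.4) with NADPH solutions A and B were preincubated for 5 min at 37 °C. Compound was then added from a 10 mM stock (3 μL into 300 μL total) and incubated 60 min at 37 °C. Reactions were quenched with an equal volume of methanol and centrifuged (10,000 × g, 4 min, 4 °C). Supernatant went to UHPLC–high-resolution MS for metabolite identification.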

[10] = Retention time of the compound; type: physicochemical
[11] = Drug level in human liver microsomes treated with (1E,4E)-1-(1-Ethyl1H-benzo[d]imidazol-2-yl)-5-(2-methyl-4-(trifluoromethyl)thiazol-5-yl)penta-1,4-dien-3-one at 10 mM after 60 mins by UHPLC analysis; type: ADME, microsome; settings: 1 h; procedure, shortened: as §2

Row | SMILES | IC50 (PC-3 [1]) [nM] | IC50 (DU-145 [2]) [nM] | IC50 (LNCaP [3]) [nM] | Ratio IC50 (PC-3 [4]) | Ratio IC50 (DU-145 [5]) | Ratio IC50 (LNCaP [6]) | IC50 (PWR-1E [7]) [nM] | Ratio IC50 (PWR-1E [8]) | Drug metabolism [9] | Retention_time [10] [min] | Drug metabolism [11]
1 | CCC(C)n1ccnc1/C=C/C(=O)/C=C/c1cc(OC)c(OC)c(OC)c1 (stereo not drawn) | 720 | 670 | 660 | 35 | 39 | 21 | – | – | – | – | –
2 | CCC(C)n1ccnc1/C=C/C(=O)/C=C/c1ccc(OC)c(OC)c1 (stereo not drawn) | 1330 | 850 | 910 | 19 | 31 | 15 | – | – | – | – | –
3 | Cc1nc(C(F)(F)F)c(/C=C/C(=O)/C=C/c2nc3ccccc3n2C)s1 | 480 | 780 | 340 | 53 | 34 | 40 | – | – | – | – | –
4 | CCCn1c(/C=C/C(=O)/C=C/c2ccccn2)nc2ccccc21 | 250 | 320 | 170 | 102 | 82 | 80 | 20 | 443 | – | – | –
5 | Cc1cccc(/C=C/C(=O)/C=C/c2ccccn2)n1 | 540 | 630 | 300 | 47 | 42 | 45 | – | – | – | – | –
6 | CC(C)n1ccnc1/C=C/C(=O)/C=C/c1cnc(N2CCCC2)s1 | 6860 | 3680 | 4050 | 4 | 7 | 3 | – | – | – | – | –
7 | CCn1c(/C=C/C(=O)/C=C/c2ccccn2)nc2ccccc21 | 230 | 460 | 120 | 111 | 57 | 113 | 40 | 221 | – | – | –
8 | Cc1nc(-c2ccncc2)sc1/C=C/C(=O)/C=C/c1nccn1C(C)C | 800 | 660 | 540 | 32 | 40 | 25 | – | – | – | – | –
9 | CCCC(C)n1ccnc1/C=C/C(=O)/C=C/c1nc2ccccc2n1C(C)CCC (stereo not drawn) | 140 | 280 | 370 | 182 | 94 | 37 | 40 | 221 | – | – | –
10 | Cc1cc(/C=C/C(=O)/C=C/c2ccccn2)no1 | 450 | 700 | 310 | 57 | 38 | 44 | – | – | – | – | –
11 | CCC(C)n1ccnc1/C=C/C(=O)/C=C/c1nccs1 (stereo not drawn) | 390 | 420 | 170 | 64 | 62 | 80 | 140 | 63 | – | – | –
12 | CCC(C)n1ccnc1/C=C/C(=O)/C=C/c1conc1C (stereo not drawn) | 370 | 750 | 240 | 69 | 35 | 57 | – | – | – | – | –
13 | CC(C)Cn1ccnc1/C=C/C(=O)/C=C/c1nc2ccccc2n1CC(C)C | 200 | 370 | 560 | 127 | 71 | 24 | – | – | – | – | –
14 | CCCn1c(/C=C/C(=O)/C=C/c2sc(C)nc2C(F)(F)F)nc2ccccc21 | 550 | 840 | 460 | 46 | 31 | 30 | – | – | – | – | –
15 | CCC(C)n1cc(O)nc1/C=C/C(=O)/C=C/c1sc(C)nc1C(F)(F)F (stereo not drawn) | – | – | – | – | – | – | – | – | Metabolite_Detected | 3.32 | –
16 | CCn1c(/C=C/C(=O)/C=C(\O)c2sc(C)nc2C(F)(F)F)nc2ccccc21 | – | – | – | – | – | – | – | – | – | 4.66 | Metabolite_Detected
17 | CCCCn1ccnc1/C=C/C(=O)/C=C/c1nc2ccccc2n1CCCC | 190 | 310 | 400 | 134 | 85 | 34 | – | – | – | – | –
18 | CC(C)n1ccnc1/C=C/C(=O)/C=C/c1cnc(N2CCCCC2)s1 | 3400 | 2550 | 2170 | 8 | 10 | 6 | – | – | – | – | –

Row | SMILES | IC50 (PC-3 [1]) [nM] | IC50 (DU-145 [2]) [nM] | IC50 (LNCaP [3]) [nM] | Ratio IC50 (PC-3 [4]) | Ratio IC50 (DU-145 [5]) | Ratio IC50 (LNCaP [6]) | IC50 (PWR-1E [7]) [nM] | Ratio IC50 (PWR-1E [8]) | Drug metabolism [9] | Retention_time [10] [min] | Drug metabolism [11]
19 | Cn1c(/C=C/C(=O)/C=C/c2ccccn2)nc2ccccc21 | 560 | 680 | 180 | 45 | 39 | 76 | – | – | – | – | –
20 | Cn1cc(Br)c(/C=C/C(=O)/C=C/c2ccccn2)n1 | 310 | 500 | 220 | 82 | 53 | 62 | 100 | 89 | – | – | –
21 | CCC(C)n1ccnc1/C=C/C(=O)/C=C/c1ccccn1 (stereo not drawn) | 300 | 340 | 240 | 85 | 77 | 57 | 170 | 52 | – | – | –
22 | CCC(C)n1ccnc1/C=C/C(=O)/C=C/c1nn(C)cc1Br (stereo not drawn) | 330 | 280 | 310 | 76 | 94 | 44 | 140 | 63 | – | – | –
23 | CCC(C)n1ccnc1/C=C/C(=O)/C=C/c1cc(C)on1 (stereo not drawn) | 310 | 530 | 240 | 82 | 50 | 57 | 110 | 81 | – | – | –
24 | COc1cc(/C=C/C(=O)/C=C/c2ccccn2)cc(OC)c1OC | 840 | 830 | 400 | 30 | 32 | 34 | – | – | – | – | –
25 | CC(C)n1ccnc1/C=C/C(=O)/C=C/c1nc2ccccc2n1C(C)C | 180 | 130 | 260 | 141 | 138 | 52 | 30 | 293 | – | – | –
26 | CC(C)CCn1ccnc1/C=C/C(=O)/C=C/c1nc2ccccc2n1CCC(C)C | 210 | 770 | 930 | 121 | 34 | 41 | – | – | – | – | –
27 | CCC(C)n1ccnc1/C(O)=C/C(=O)/C=C/c1sc(C)nc1C(F)(F)F (stereo not drawn) | – | – | – | – | – | – | – | – | Metabolite_Detected | 3.7 | –
28 | CCC(C)n1ccnc1/C=C/C(=O)/C=C/c1cccc(C)n1 (stereo not drawn) | 260 | 290 | 260 | 98 | 90 | 52 | 130 | 68 | – | – | –
29 | CCC(C)n1ccnc1/C=C/C(=O)/C=C(\O)c1sc(C)nc1C(F)(F)F (stereo not drawn) | – | – | – | – | – | – | – | – | Metabolite_Detected | 3.97 | –
30 | COc1ccc(/C=C/C(=O)/C=C/c2ccccn2)cc1OC | 1700 | 2050 | 1760 | 15 | 13 | 8 | – | – | – | – | –
31 | Cc1nc(C(F)(F)F)c(/C=C/C(=O)/C=C/c2nc3ccccc3n2C(C)C)s1 | 340 | 570 | 300 | 75 | 46 | 45 | 50 | 177 | – | – | –
32 | CC(C)n1ccnc1/C=C/C(=O)/C=C/c1cnc(N2CCOCC2)s1 | 2270 | 1320 | 1410 | 11 | 20 | 10 | – | – | – | – | –
33 | CCC(C)n1ccnc1/C=C/C(=O)/C=C/c1nc2ccccc2n1C(C)CC (stereo not drawn) | 240 | 350 | 330 | 106 | 75 | 41 | – | – | – | – | –
34 | CCn1c(/C(O)=C/C(=O)/C=C/c2sc(C)nc2C(F)(F)F)nc2ccccc21 | – | – | – | – | – | – | – | – | – | 4.54 | Metabolite_Detected
35 | O=C(/C=C/c1ccccn1)/C=C/c1nccs1 | 550 | 1130 | 450 | 46 | 23 | 30 | – | – | – | – | –
36 | COc1cc(/C=C/C(=O)CC(=O)/C=C/c2ccc(O)c(OC)c2)ccc1O [CURCUMIN] | – | – | – | – | – | – | 8850 | – | – | – | –
